Experimental data from different studies.
Lines come from different studies, so protocols differ.
Target: Protein-tyrosine kinase 2-beta (PTK2B, Homo sapiens, UniProt Q14289)

CCN(CC)CCNC(=O)c1c(C)[nH]c(/C=C2\C(=O)Nc3ccc(F)cc32)c1C  inhibition (enzyme activity, inhibitor; 10 µM): 97%
CCCS(=O)(=O)Nc1ccc(F)c(C(=O)c2c[nH]c3ncc(-c4ccc(Cl)cc4)cc23)c1F  inhibition (enzyme activity, inhibitor; 1 µM): < 10%
CN(c1ccnc(CNc2nc(Nc3ccc4c(c3)CC(=O)N4)ncc2C(F)(F)F)n1)S(C)(=O)=O  remaining binding (cell-free assay, competition with immobilised ligand; 1 µM): 59%
Cc1sc(C(=O)NC2COC2)cc1-n1cc(NC(=O)Nc2c(F)cccc2Cl)cn1  remaining activity (enzyme activity, inhibitor; 10 µM): 104%
CCCCN(CCCC)C(=O)CN1C[C@H](c2cc(OC)c3c(c2)OCO3)[C@@H](C(=O)O)[C@@H]1CC(C)(C)CCC  remaining binding (cell-free assay, competition with immobilised ligand; 1 µM): 100%
Nc1nc(Nc2ccc(S(N)(=O)=O)cc2)nn1C(=O)c1c(F)cccc1F  remaining signal (cell-free assay; 0.5 µM): 79.7%
Cc1ccc(Nc2nccc(N(C)c3ccc4c(C)n(C)nc4c3)n2)cc1S(N)(=O)=O  inhibition (enzyme activity, inhibitor; 10 µM): 81%
CCCOc1ccc(OC)c(F)c1C(=O)c1ccc(C(=O)N[C@@H]2CNC[C@H]2NC(=O)c2ccc3[nH]ncc3c2)cc1  remaining activity (enzyme activity, inhibitor; 10 µM): 77%
CC(C)(C)c1nc(-c2cccc(NS(=O)(=O)c3c(F)cccc3F)c2F)c(-c2ccnc(N)n2)s1  remaining activity (enzyme activity, inhibitor, radiometric; 1 µM): 109%
FC(F)(F)c1ccc2c(c1)nc(-c1cccnc1)n2C1CC1  remaining binding (cell-free assay, competition with immobilised ligand; 1 µM): 100%
CCN(CC)c1ccc(C2=NNC(=O)CC2C)cc1[N+](=O)[O-] (stereo not shown)  remaining activity (enzyme activity, inhibitor; 10 µM): 97%
N#CCCc1ccc2c(c1)-c1[nH]c3ccc([N+](=O)[O-])cc3c1CC(=O)N2  remaining signal (cell-free assay; 0.5 µM): 62.9%
CO[C@@H](C)c1c(Nc2ccc([C@H](N(C)C(=O)C3CCS(=O)(=O)CC3)C(F)(F)F)cc2)cnc2cc(Cl)nn12  remaining binding (cell-free assay, competition with immobilised ligand; 1 µM): 83%
COc1cc2nccc(Oc3ccc(NC(=O)c4c5n(n(-c6ccc(F)cc6)c4=O)CCCC5)cc3)c2cc1OC  inhibition (enzyme activity, inhibitor; 0.1 µM): 0%
Cc1[nH]c(/C=C2\C(=O)Nc3ccc(F)cc32)c(C)c1C(=O)N[C@H]1CCN(C(=O)N(C)C)C1  remaining activity (enzyme activity, inhibitor; 1 µM): 75%
COc1cc2ncnc(Nc3ccc(Oc4ccccc4)cc3C)c2cc1OC  inhibition (enzyme activity, inhibitor; 1 µM): 3%
Cc1cc(NC(=O)c2cccc3cc(-c4cccc5[nH]nc(N)c45)ccc23)ccc1F  activity vs control (enzyme activity, inhibitor; 0.1 µM): 113%
O=C1NC(=O)c2cc(Nc3ccc(F)cc3)c(Nc3ccc(F)cc3)cc21  remaining signal (cell-free assay; 0.5 µM): 111%
CNC(=O)c1cc(Oc2ccc(NC(=O)Nc3ccc(Cl)c(C(F)(F)F)c3)cc2)ccn1  inhibition (enzyme activity, inhibitor; 10 µM): 28%
O=c1nc(-c2ccccn2)sc2ccccc12  remaining binding (cell-free assay, competition with immobilised ligand; 1 µM): 100%
CN1CC(Oc2cnc(C#N)cc2-c2ccn3nc(NC(=O)C4CC4)cc3c2)C1  inhibition (enzyme activity, inhibitor; 1 µM): 6%
Cc1ccc(C(=O)Nc2ccc(CN3CCN(C)CC3)c(C(F)(F)F)c2)cc1C#Cc1cnc2cccnn12  remaining activity (enzyme activity, inhibitor; 23.5 nM): 45%
Cc1nc(Cc2cccc(C(F)(F)F)c2)sc1-c1ccc(C(N)=O)nc1  remaining binding (cell-free assay, competition with immobilised ligand; 1 µM): 100%
c1nc2c(Nc3ccc4c(c3)OCCO4)nc(Nc3ccc4c(c3)OCCO4)nc2[nH]1  activity vs control (enzyme activity, inhibitor; 10 µM): 2.3%
O=C(Nc1ccc(Oc2ccc(F)cc2)cc1)N1CCc2ncccc2[C@H]1c1ccc(F)cc1  remaining binding (cell-free assay, competition with immobilised ligand; 1 µM): 89%
CCN(CC)CCNC(=O)c1c(C)[nH]c(/C=C2\C(=O)Nc3ccc(F)cc32)c1C  remaining activity (enzyme activity, inhibitor; 0.1 µM): 86%
Oc1cccc(-c2nc(N3CCOCC3)c3oc4ncccc4c3n2)c1  remaining signal (cell-free assay; 0.5 µM): 103%
C[C@H](c1ccc(F)cc1)N(Cc1cccc(C(=O)O)c1)C(=O)c1cnc2ccccc2c1  remaining binding (cell-free assay, competition with immobilised ligand; 1 µM): 100%
